Data set [1] is described as follows: Inhibition of HCMV DNA polymerase by scintillation proximity assay. Also noted: species or system Human betaherpesvirus 5. Put shortly:
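Scintillation proximity assay with purified HCMV DNA polymerase, measuring incorporation of ³H-labelled nucleotide into template-primer. IC50 values are means of at least two experiments, with standard deviation where given.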
In general terms: Scintillation proximity formats need no separation of bound from free tracer.

The test system of another data set is Human betaherpesvirus 5. In words: Antiviral activity against HCMV Davis by plaque reduction assay. It counts as functional, organism-based. To be noted: Human betaherpesvirus 5, Davis. Put shortly: (§1)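 Plaque reduction assays used HCMV Davis strain and HSV-1 KOS strain. IC50 values are means of at least two experiments, with standard deviation where given.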
In general terms: Plaques are areas of infected cells; plaque reduction assays count them against a control.

Data set [2] can be described thus: Inhibition of human polymerase delta by scintillation proximity assay.
For a further data set, the system named is Human alphaherpesvirus 1. The data set is described as follows: Antiviral activity against HSV1 KOS by plaque reduction assay. It counts as functional, organism-based. To be noted: Human alphaherpesvirus 1, KOS. Put shortly:
as §1

The nature of data set [3]: Inhibition of human polymerase alpha by scintillation proximity assay.
A short description of data set [4]: Oral bioavailability in rat. The class given is ADME, organism-based. As to conditions: in vivo. Put shortly:
(§2)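 Dosing was intravenous at 5 mg/kg and oral at 15 mg/kg. The vehicle was 80/20 PEG400/0.01 M methanesulfonic acid.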

Data set [5] is described as follows: Inhibition of human polymerase gamma by scintillation proximity assay.
Data set [6] is described as follows: Inhibition of VZV DNA polymerase by scintillation proximity assay. Also noted: species or system Human alphaherpesvirus 3.
A further data set deals with Human alphaherpesvirus 3. The data set is described as follows: Antiviral activity against VZV Webster by plaque reduction assay. To be noted: Human alphaherpesvirus 3, Webster. It counts as functional, organism-based.
Data set [7] has as its target T1, DNA polymerase catalytic subunit (Human herpesvirus 1 (strain KOS) (HHV-1) (Human herpes simplex virus1), UniProt P04292).
T1 sequence (P04292 whole entry): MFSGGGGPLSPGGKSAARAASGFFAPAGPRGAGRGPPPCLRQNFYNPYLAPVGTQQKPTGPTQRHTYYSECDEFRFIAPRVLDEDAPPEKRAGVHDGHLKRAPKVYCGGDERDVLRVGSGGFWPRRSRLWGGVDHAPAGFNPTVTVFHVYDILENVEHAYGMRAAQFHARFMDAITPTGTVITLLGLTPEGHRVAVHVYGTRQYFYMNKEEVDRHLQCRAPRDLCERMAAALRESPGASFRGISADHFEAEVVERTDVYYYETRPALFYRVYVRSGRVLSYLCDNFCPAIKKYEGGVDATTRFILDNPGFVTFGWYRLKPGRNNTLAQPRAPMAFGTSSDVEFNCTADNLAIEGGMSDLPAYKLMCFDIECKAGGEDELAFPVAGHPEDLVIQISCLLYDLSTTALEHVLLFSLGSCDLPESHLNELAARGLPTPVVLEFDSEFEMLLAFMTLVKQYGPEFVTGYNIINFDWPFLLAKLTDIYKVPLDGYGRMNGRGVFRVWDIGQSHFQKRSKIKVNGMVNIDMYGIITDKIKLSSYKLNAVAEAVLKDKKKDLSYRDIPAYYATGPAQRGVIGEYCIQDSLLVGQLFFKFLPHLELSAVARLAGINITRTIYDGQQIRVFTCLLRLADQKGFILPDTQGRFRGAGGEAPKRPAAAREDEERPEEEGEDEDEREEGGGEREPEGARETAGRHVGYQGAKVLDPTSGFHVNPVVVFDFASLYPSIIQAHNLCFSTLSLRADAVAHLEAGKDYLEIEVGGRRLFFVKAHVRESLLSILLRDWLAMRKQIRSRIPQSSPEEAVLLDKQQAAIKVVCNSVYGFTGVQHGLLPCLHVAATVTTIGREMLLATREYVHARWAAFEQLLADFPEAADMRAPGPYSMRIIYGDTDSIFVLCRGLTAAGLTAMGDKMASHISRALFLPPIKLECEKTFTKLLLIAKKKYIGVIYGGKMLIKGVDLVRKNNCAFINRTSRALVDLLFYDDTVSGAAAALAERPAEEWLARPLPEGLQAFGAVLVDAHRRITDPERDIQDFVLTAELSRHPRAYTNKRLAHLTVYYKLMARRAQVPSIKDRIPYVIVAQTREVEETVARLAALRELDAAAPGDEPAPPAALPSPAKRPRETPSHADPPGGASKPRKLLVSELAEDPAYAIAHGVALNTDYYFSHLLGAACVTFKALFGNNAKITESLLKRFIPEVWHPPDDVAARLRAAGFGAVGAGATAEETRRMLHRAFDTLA
The data set is described as follows: Inhibition of HSV1 DNA polymerase by scintillation proximity assay. Details: species or system Human alphaherpesvirus 1.

The nature of data set [8]: Oral bioavailability in dog. The class given is ADME, organism-based, Canis lupus familiaris. As to conditions: in vivo. Put shortly:
as §2

A short description of data set [9]: Aqueous solubility of the compound. It counts as physicochemical.
Data set [10] is described as follows: Cytotoxicity against HFF cells after 3 days by neutral red dye uptake assay. The class given is cell-based. As to conditions: human. The gist of the method:
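Uninfected, replicating HFF cells were seeded as subconfluent monolayers and exposed to compound for 3 days.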

Another data set has as its system Human gammaherpesvirus 4. In words: Antiviral activity against EBV lytic replication in GG68 cells after 72 hrs by Southern blot analysis. It counts as functional, organism-based. As to conditions: human gammaherpesvirus 4, GG68, 72 h.

≈ marks a conversion by molar mass, not a printed value.

Usually IC50 stands for the midpoint of a concentration-inhibition curve. The low end stands for higher potency, the high end for lower potency. As for `CN(Cc1cc2c(=O)c(C(=O)NCc3ccc(F)c(F)c3)cn(C)c2o1)C[C@@H](O)c1ccco1`, the IC50 in data set [1] came to 1020 nM.
`CCN(CC)CCn1cc(C(=O)NCc2ccc(Cl)cc2)c(=O)c2cc(CN(C)C[C@@H](O)c3ccco3)oc21` had an IC50 in data set [1] of 3920 nM.
On to `CN(Cc1cc2c(=O)c(C(=O)NCc3ccc(Cl)cc3)cn(C)c2o1)C[C@@H](O)c1cnccn1`, for which the IC50 in the data set with Human betaherpesvirus 5 was 28 nM; in [1] it was 220 nM.
Consider `CCn1cc(C(=O)NCc2ccc(Cl)cc2)c(=O)c2cc(CN(C)C[C@@H](O)c3ccco3)oc21`, for which the IC50 with Human betaherpesvirus 5 turned out to be 700 nM; in [1], 510 nM.
On to `CN(Cc1cc2c(=O)c(C(=O)NCc3ccc(Cl)cc3)cn(-c3ccccc3)c2o1)C[C@@H](O)c1ccco1`, for which, in [1], the midpoint of inhibition, the IC50, lay at 830 nM.
As for `CN(Cc1cc2c(=O)c(C(=O)NCc3ccc(Cl)cc3)cn(-c3ccccn3)c2o1)C[C@@H](O)c1ccco1`, the IC50 with Human betaherpesvirus 5 amounted to 50 nM; in [1], 140 nM.
By bioavailability is commonly meant the share of a dose that reaches the circulation, judged against a reference dose that is usually intravenous. High values mean good availability, low ones poor availability. Broadly, the solubility is the dissolved amount per volume that the medium holds. Usually CC50 stands for the concentration giving 50% cytotoxicity. Higher therefore signals lower toxicity to the cells. `CN(Cc1cc2c(=O)c(C(=O)NCc3ccc(Cl)cc3)cn(C)c2o1)C[C@@H](O)c1ccco1`: the IC50 in data set [2] is above 20000 nM; in the data set with Human betaherpesvirus 5, 26 nM; in the data set on Human alphaherpesvirus 1 it was 4300 nM; in data set [3] it was above 20000 nM; in [1], 76 nM; in [5], above 20000 nM. Besides, the IC50 in data set [6] worked out at 78 nM; in the data set on Human alphaherpesvirus 3 it was 20 nM; in data set [7], 220 nM; in the data set on Human gammaherpesvirus 4, 400 nM. The bioavailability in data set [4] was determined as 67%; in [8], 76%. Moreover, the concentration in solution in data set [9] (solubility) was 60 µM (≈ 28.2 µg/mL). In data set [10], the CC50 at 72 h was above 100000 nM.
In turn, `CN(Cc1cc2c(=O)c(C(=O)NCc3ccc(Cl)cc3)cn(CCc3ccccc3)c2o1)C[C@@H](O)c1ccco1` yielded an IC50 in data set [1] of 690 nM.
On to `Nc1nc2c(ncn2COCCO)c(=O)[nH]1` [ACYCLOVIR], for which, in the data set with Human betaherpesvirus 5, the IC50 is above 20000 nM. In data set [10], the CC50 at 72 h was above 100000 nM.
The molecule `O=C(O)P(=O)(O)O` [FOSCARNET] came in with a half-maximal inhibitory concentration (IC50) in data set [5] below 280 nM.
In turn, `CN(Cc1cc2c(=O)c(C(=O)NCc3ccc(F)cc3)cn(C)c2o1)C[C@@H](O)c1ccco1` displayed an IC50 in [1] of 610 nM.
With `CN(Cc1cc2c(=O)c(C(=O)NCc3ccc(Cl)cc3)cn(C3CC3)c2o1)C[C@@H](O)c1ccco1`, the IC50 stood at 1200 nM in the data set on Human betaherpesvirus 5 and 420 nM in data set [1].
`CN(Cc1cc2c(=O)c(C(=O)NCc3ccc(C(F)(F)F)cc3)cn(C)c2o1)C[C@@H](O)c1ccco1` came in with an IC50 in [1] of 6450 nM.
On the same count and under the same terms, next, `CCCn1cc(C(=O)NCc2ccc(Cl)cc2)c(=O)c2cc(CN(C)C[C@@H](O)c3ccco3)oc21`: 1120 nM.
`CN(Cc1cc2c(=O)c(C(=O)NCc3ccc(Cl)cc3)cn(C)c2o1)C[C@@H](O)c1ncccn1`: the IC50 in the data set on Human betaherpesvirus 5 was found to be 360 nM; in data set [1], 170 nM.
On to `CN(Cc1cc2c(=O)c(C(=O)NCc3ccc(Br)cc3)cn(C)c2o1)C[C@@H](O)c1ccco1`, for which, in [1], it took 340 nM to reach half-maximal inhibition (IC50).
For the molecule `CN(Cc1cc2c(=O)c(C(=O)NCc3ccc(Cl)cc3)cn(C)c2o1)C[C@@H](O)c1ccccn1`, the IC50 was above 20000 nM in [2]; 170 nM in the data set with Human betaherpesvirus 5; 5400 nM with Human alphaherpesvirus 1; above 20000 nM in [3]; 220 nM in data set [1]; above 20000 nM in [5]. The values for the IC50 (in data set [6]; with Human alphaherpesvirus 3; in data set [7]) were 100 nM, 90 nM and 350 nM, respectively. Besides, the CC50 at 72 h in data set [10] is above 100000 nM.
`CN(Cc1cc2c(=O)c(C(=O)NCc3ccccc3)cn(C)c2o1)C[C@@H](O)c1ccco1` came in with an IC50 in [1] of 11400 nM.
Molecule `Cc1ccc(CNC(=O)c2cn(C)c3oc(CN(C)C[C@@H](O)c4ccco4)cc3c2=O)cc1` showed an IC50 in [1] of 3140 nM.
Molecule `Nc1nc(O)c2ncn(COC(CO)CO)c2n1` [GANCICLOVIR] returned a CC50 at 72 h in [10] above 100000 nM.
Consider `CN(Cc1cc2c(=O)c(C(=O)NCc3ccc(Cl)cc3)cn(C)c2s1)C[C@@H](O)c1ccccn1`, for which the IC50 in the data set on Human gammaherpesvirus 4 amounted to 200 nM.

(Values after ChEMBL document CHEMBL1155120, “Synthesis of 4-oxo-4,7-dihydrofuro[2,3-b]pyridine-5-carboxamides with broad-spectrum human herpesvirus polymerase inhibition” (Bioorg Med Chem Lett, 2008).)
